Assay results taken from ChEMBL document CHEMBL4266053, “Puromycins B-E, Naturally Occurring Amino-Nucleosides Produced by the Himalayan Isolate Streptomyces sp. PU-14G” (J Nat Prod, 2018).
pIC50: −log10 of the molar value. In brackets after ≈: the same amount, converted by molar mass. Activity calls are given as the source filed them. No cut-off for these calls is given here.

What was measured:
PC-3 [1] = experiment: Cytotoxicity against human PC3 cells assessed as decrease in cell viability at 100 uM after 48 hrs; format: functional, cell-based
Procedure, shortened: (§1)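 Cell viability measured in triplicate after 48 h exposure to a single 100 μM concentration. Actinomycin D served as the positive control.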

A549 [2] = experiment: Cytotoxicity against human A549 cells assessed as decrease in cell viability at 100 uM after 48 hrs; format: functional, cell-based; procedure, shortened: as §1
Staphylococcus aureus = experiment: Antibacterial activity against Staphylococcus aureus ATCC 6538 after 16 to 48 hrs; format: functional
Procedure, shortened: (§2)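 Bacterial MIC assay run in triplicate and read after 16−48 h incubation. Kanamycin and ampicillin served as positive controls.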

A549 [3] = experiment: Cytotoxicity against human A549 cells assessed as decrease in cell viability after 48 hrs; format: functional, cell-based; details: A549, 48 h
Procedure, shortened: (§3)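 Human cancer cell line viability assay run in triplicate with 48 h compound exposure. IC50 derived from viability data. Actinomycin D served as the positive control.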

Mycolicibacterium aurum = experiment: Antimycobacterial activity against Mycobacterium aurum ATCC 23366 after 16 to 48 hrs; format: functional; procedure, shortened: as §2
PC-3 [4] = experiment: Cytotoxicity against human PC3 cells assessed as decrease in cell viability after 48 hrs; format: functional, cell-based; details: PC-3, 48 h; procedure, shortened: as §3
Micrococcus luteus = experiment: Antibacterial activity against Micrococcus luteus NRRL B-287 after 16 to 48 hrs; format: functional; procedure, shortened: as §2
Bacillus spizizenii = experiment: Antibacterial activity against Bacillus subtilis ATCC 6633 after 16 to 48 hrs; format: functional; procedure, shortened: as §2

| SMILES | Activity (PC-3 [1]) | Activity (A549 [2]) | MIC (Staphylococcus aureus) [µM] | pIC50 (A549 [3]) | MIC (Mycolicibacterium aurum) [µM] | pIC50 (PC-3 [4]) | MIC (Micrococcus luteus) [µM] | MIC (Bacillus spizizenii) [µM] |
| --- | --- | --- | --- | --- | --- | --- | --- | --- |
| CC(=O)N[C@H]1[C@@H](O)[C@H](n2cnc3c(N(C)C)ncnc32)O[C@@H]1CO | Active | Active |  |  |  |  |  |  |
| COc1ccc(C[C@H](O)C(=O)N[C@H]2[C@@H](O)[C@H](n3cnc4c(N(C)C)ncnc43)O[C@@H]2CO)cc1 | Active | Active |  |  |  |  |  |  |
| COc1ccc(C[C@H](NC(C)=O)C(=O)N[C@H]2[C@@H](O)[C@H](n3cnc4c(N(C)C)ncnc43)O[C@@H]2CO)cc1 | Active | Active |  |  |  |  |  |  |
| CC(=O)N[C@@H](CC(C)C)C(=O)N[C@H]1[C@@H](O)[C@H](n2cnc3c(N(C)C)ncnc32)O[C@@H]1CO | Active | Active |  |  |  |  |  |  |
| COc1ccc(C[C@H](N)C(=O)N[C@H]2[C@@H](O)[C@H](n3cnc4c(N(C)C)ncnc43)O[C@@H]2CO)cc1 [PUROMYCIN] |  |  | 4 to 30 (≈ 1.89 to 14.1 µg/mL) | 6.52 | 4 to 30 (≈ 1.89 to 14.1 µg/mL) | 6.52 | 4 to 30 (≈ 1.89 to 14.1 µg/mL) | 4 to 30 (≈ 1.89 to 14.1 µg/mL) |
